Results as given in ChEMBL document CHEMBL4406880, “Design, synthesis, and bioactivity of dihydropyrimidine derivatives as kinesin spindle protein inhibitors” (Bioorg Med Chem, 2019).

How the values were obtained:
Format in all cases: functional
MDA-MB-231 = test: Growth inhibition of human MDA-MB-231 cells assessed as cell viability at 100 uM incubated for 48 hrs by sulforhodamine B assay; conditions: MDA-MB-231, 48 h, read-out: Activity
SW-620 [1] = test: Growth inhibition of human SW620 cells incubated for 48 hrs by sulforhodamine B assay; conditions: SW-620, 48 h
Method in brief: (§1)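 NCI-60 five-dose SRB assay. Cells were exposed for 48 h to tenfold dilutions of 0.01, 0.1, 1, 10 and 100 µM, in RPMI 1640 with 5% FBS. Plates fixed with TCA at the time of drug addition served as the time-zero reference. GI50 is the concentration giving a 50% reduction in net growth. TGI is total growth inhibition. LC50 is a net 50% loss of the initial cells.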

HT-29 = test: Growth inhibition of human HT-29 cells assessed as cell viability at 0.001 uM incubated for 48 hrs by sulforhodamine B assay relative to control; conditions: HT-29, 48 h, read-out: Activity
UACC-257 = test: Growth inhibition of human UACC257 cells assessed as cell viability at 1 uM incubated for 48 hrs by sulforhodamine B assay; conditions: UACC-257, 48 h, read-out: Activity
SF-539 = test: Growth inhibition of human SF539 cells assessed as cell viability at 0.1 uM incubated for 48 hrs by sulforhodamine B assay; conditions: SF-539, 48 h, read-out: Activity
SW-620 [2] = test: Growth inhibition of human SW620 cells assessed as cell viability at 0.1 uM incubated for 48 hrs by sulforhodamine B assay; conditions: SW-620, 48 h, read-out: Activity
786-0 = test: Growth inhibition of human 786-0 cells incubated for 48 hrs by sulforhodamine B assay; conditions: 786-0, 48 h
Method in brief: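 NCI-60 five-dose mode: five tenfold dilutions (0.01, 0.1, 1, 10, 100 µM) are applied for 48 h to cells in RPMI 1640 with 5% FBS at 37 °C. Endpoint is TCA fixation with sulforhodamine B read at 515 nm. % growth comes from the 0 h and control absorbances. GI50 is the concentration giving a 50% reduction in net cell growth.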

SK-MEL-2 [3] = test: Growth inhibition of human SK-MEL-2 cells assessed as cell viability at 0.001 uM incubated for 48 hrs by sulforhodamine B assay relative to control; conditions: SK-MEL-2, 48 h, read-out: Activity
NCI-H226 = test: Growth inhibition of human NCI-H226 cells incubated for 48 hrs by sulforhodamine B assay; conditions: NCI-H226, 48 h
Method in brief: (§2)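 NCI-60 five-dose SRB assay in RPMI 1640 with 5% FBS, 37 °C, 5% CO2. Compound given at five tenfold dilutions, 0.01–100 µM, for 48 h. Adherent cells fixed with TCA, suspension cells with 16% final TCA. Bound SRB read at 515 nm and growth calculated against time-zero and untreated controls. GI50 taken from dose–response curves as the concentration giving a 50% decrease in net cell growth.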

HCT-15 = test: Growth inhibition of human HCT15 cells assessed as cell viability at 100 uM incubated for 48 hrs by sulforhodamine B assay; conditions: HCT-15, 48 h, read-out: Activity
MOLT-4 = test: Growth inhibition of human MOLT4 cells incubated for 48 hrs by sulforhodamine B assay; conditions: MOLT-4, 48 h; method in brief: as §2
SR = test: Growth inhibition of human SR cells assessed as cell viability at 1 uM incubated for 48 hrs by sulforhodamine B assay; conditions: read-out: Activity
DU-145 = test: Growth inhibition of human DU145 cells assessed as cell viability at 100 uM incubated for 48 hrs by sulforhodamine B assay; conditions: DU-145, 48 h, read-out: Activity
UACC-62 = test: Growth inhibition of human UACC62 cells assessed as cell viability at 1 uM incubated for 48 hrs by sulforhodamine B assay; conditions: UACC-62, 48 h, read-out: Activity
OVCAR-3 = test: Growth inhibition of human OVCAR3 cells assessed as cell viability at 0.1 uM incubated for 48 hrs by sulforhodamine B assay; conditions: OVCAR-3, 48 h, read-out: Activity
SK-MEL-2 [4] = test: Growth inhibition of human SK-MEL-2 cells assessed as cell viability at 1 uM incubated for 48 hrs by sulforhodamine B assay; conditions: SK-MEL-2, 48 h, read-out: Activity
UO-31 = test: Growth inhibition of human UO31 cells incubated for 48 hrs by sulforhodamine B assay; conditions: UO-31, 48 h; method in brief: as §1
IGROV-1 = test: Growth inhibition of human IGROV1 cells incubated for 48 hrs by sulforhodamine B assay; conditions: IGROV-1, 48 h; method in brief: as §2
OVCAR-8 = test: Growth inhibition of human OVCAR8 cells incubated for 48 hrs by sulforhodamine B assay; conditions: OVCAR-8, 48 h; method in brief: as §1
Malme-3M = test: Growth inhibition of human MALME-3M cells assessed as cell viability at 0.001 uM incubated for 48 hrs by sulforhodamine B assay relative to control; conditions: read-out: Activity
OVCAR-4 = test: Growth inhibition of human OVCAR4 cells incubated for 48 hrs by sulforhodamine B assay; conditions: OVCAR-4, 48 h; method in brief: as §2
SK-MEL-5 = test: Growth inhibition of human SK-MEL-5 cells assessed as cell viability at 0.1 uM incubated for 48 hrs by sulforhodamine B assay; conditions: SK-MEL-5, 48 h, read-out: Activity
COLO 205 = test: Growth inhibition of human COLO205 cells assessed as cell viability at 100 uM incubated for 48 hrs by sulforhodamine B assay; conditions: COLO 205, 48 h, read-out: Activity
[5] = read-out: LC50 (the source's name)
[6] = read-out: pLC50 (the source's name) (converted)

## CC1=C(C(=O)OCc2ccccc2)C(c2ccc3c(c2)OCO3)n2c(nc3ccccc32)N1 (racemic)
MDA-MB-231
  viability at 100 µM: 49%
SW-620 [1]; read-out: GI50
  GI50: 390 nM
SW-620 [1]; read-out: LC50
  LC50 (concentration causing 50% net loss of initial cells): > 100 µM
SW-620 [1]; read-out: TGI
  TGI: > 100 µM
SW-620 [1]; read-out: pGI50 (converted)
  GI50: 389 nM
SW-620 [1]; read-out: pLC50 (converted)
  LC50 (concentration causing 50% net loss of initial cells): > 100 µM
SW-620 [1]; read-out: pTGI
  TGI: > 100 µM
HT-29
  viability at 0.001 µM: 98%
UACC-257
  viability at 1 µM: 50%
SF-539
  viability at 0.1 µM: 92%
SW-620 [2]
  viability at 0.1 µM: 89%
786-0; read-out: GI50
  GI50: 470 nM
786-0; [5]
  CC50: > 100 µM
786-0; read-out: TGI
  TGI: > 100 µM
786-0; read-out: pGI50 (converted)
  GI50: 468 nM
786-0; [6]
  CC50: > 100 µM
786-0; read-out: pTGI
  TGI: > 100 µM
SK-MEL-2 [3]
  viability at 0.001 µM: 97%
NCI-H226; read-out: GI50
  GI50: > 100 µM
NCI-H226; read-out: LC50
  LC50 (concentration killing 50% of starting cells): > 100 µM
NCI-H226; read-out: TGI
  TGI: > 100 µM
NCI-H226; read-out: pGI50 (converted)
  GI50: > 100 µM
NCI-H226; read-out: pLC50 (converted)
  LC50 (concentration killing 50% of starting cells): > 100 µM
NCI-H226; read-out: pTGI
  TGI: > 100 µM
HCT-15
  viability at 100 µM: 19%
MOLT-4; read-out: GI50
  GI50: 750 nM
MOLT-4; [5]
  CC50: > 100 µM
MOLT-4; read-out: TGI
  TGI: > 100 µM
MOLT-4; read-out: pGI50 (converted)
  GI50: 759 nM
MOLT-4; [6]
  CC50: > 100 µM
MOLT-4; read-out: pTGI
  TGI: > 100 µM
SR
  viability at 1 µM: 52%
DU-145
  viability at 100 µM: 41%
UACC-62
  viability at 1 µM: 29%
OVCAR-3
  viability at 0.1 µM: 85%
SK-MEL-2 [4]
  viability at 1 µM: 52%
UO-31; read-out: GI50
  GI50: 590 nM
UO-31; [5]
  CC50: > 100 µM
UO-31; read-out: pGI50 (converted)
  GI50: 589 nM
UO-31; [6]
  CC50: > 100 µM
UO-31; read-out: pTGI (converted)
  TGI: 63.1 µM
IGROV-1; read-out: GI50
  GI50: 620 nM
IGROV-1; [5]
  CC50: > 100 µM
IGROV-1; read-out: TGI
  TGI: > 100 µM
IGROV-1; read-out: pGI50 (converted)
  GI50: 617 nM
IGROV-1; [6]
  CC50: > 100 µM
IGROV-1; read-out: pTGI
  TGI: > 100 µM
OVCAR-8; read-out: GI50
  GI50: 630 nM
OVCAR-8; [5]
  CC50: > 100 µM
OVCAR-8; read-out: TGI
  TGI: > 100 µM
OVCAR-8; read-out: pGI50 (converted)
  GI50: 631 nM
OVCAR-8; [6]
  CC50: > 100 µM
OVCAR-8; read-out: pTGI
  TGI: > 100 µM
Malme-3M
  viability at 0.001 µM: 94%
OVCAR-4; read-out: GI50
  GI50: 13.3 µM
OVCAR-4; [5]
  CC50: > 100 µM
OVCAR-4; read-out: TGI
  TGI: > 100 µM
OVCAR-4; read-out: pGI50 (converted)
  GI50: 13.2 µM
OVCAR-4; [6]
  CC50: > 100 µM
OVCAR-4; read-out: pTGI
  TGI: > 100 µM
SK-MEL-5
  viability at 0.1 µM: 98%
COLO 205
  viability at 100 µM: 39%
